Source: PubChem (The Scripps Research Institute Molecular Screening Center)
PP1 counter: PP1-alpha phosphatase inhibitors, primary screen, counter-screen for PP5 inhibitor project, biochemical, fluorescence, OMFP substrate, single point; inhibition, % at 6.7 µM; actives 0.9% (n = 320,000); purified PP1alpha;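 active = inhibition above the mean inhibition of all tested compounds plus 3 SD, computed separately for each screening campaign, cut at about 15% in these data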
EBNA-1 inh: EBNA-1 DNA-binding inhibitors, primary screen, biochemical, fluorescence polarization | inhibition, % at 14.8 µM | actives 0.34% (n = 300,000) | AID 1950, 2009; in the data active = inhibition above about 28%
core dimer inh: inhibitors of HCV core protein dimerization, primary screen, biochemical, TR-FRET, high-throughput; TR-FRET GST/Flag-core106 dimerization, 1536-well; AID 1899, 2009; actives 0.33% (n = 300,000); inhibition, % at 5 µM;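 active = inhibition above the mean of all tested compounds plus 3 SD, set per screening campaign, cut at about 45% in these data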
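Assay system – GST-tagged and Flag-tagged HCV core protein residues 1-106 · Quantity – core106 proteins, GST 13.5 nM and Flag 17 nM · Benchmarks – unlabelled core106 and no-GST-core106 wells · Read-out basis – percent inhibition of core106 dimerization signal · Detection – time-resolved FRET, ex 340 nm, em 617 and 671 nm · Schedule – 4 h at 22.5 °C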
ZTA DNA inh: ZTA (EBV) inhibition in EBNA-1 counter-screen; P03206; actives 0.15% (n = 320,000); inhibition, % at 11 µM; ZTA-DNA binding, fluorescence polarization; in the data active = inhibition above about 33%
PP5 inh: PP5 phosphatase inhibitors, primary screen, biochemical, fluorescence; inhibition, % at 6.7 µM; actives 0.18% (n = 320,000); purified PP5c, OMFP substrate fluorescence; Serine/threonine-protein phosphatase 5 (Homo sapiens), P53041; AID 1987, 2009;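 active = inhibition above the campaign's mean inhibition across all tested compounds plus 3 SD, cut at about 9.5% in these data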;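 also: 0% = DMSO only and 100% = 100 µM cantharidin control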
Target sequence (P53041 whole entry, looked up): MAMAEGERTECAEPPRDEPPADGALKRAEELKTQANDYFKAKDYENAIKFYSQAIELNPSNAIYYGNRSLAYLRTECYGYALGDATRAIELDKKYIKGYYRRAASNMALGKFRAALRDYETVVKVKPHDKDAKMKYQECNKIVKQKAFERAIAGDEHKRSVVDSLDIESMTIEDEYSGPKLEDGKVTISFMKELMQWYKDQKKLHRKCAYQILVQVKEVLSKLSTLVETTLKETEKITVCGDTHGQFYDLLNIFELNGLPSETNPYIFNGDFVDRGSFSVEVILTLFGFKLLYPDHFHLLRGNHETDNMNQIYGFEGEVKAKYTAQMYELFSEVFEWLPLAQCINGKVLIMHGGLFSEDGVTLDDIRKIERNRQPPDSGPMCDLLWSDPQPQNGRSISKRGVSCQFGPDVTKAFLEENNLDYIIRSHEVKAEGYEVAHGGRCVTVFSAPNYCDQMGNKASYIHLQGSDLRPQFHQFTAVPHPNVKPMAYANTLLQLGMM
Numbers without * were called inactive; nt = not tested or not shown; + = active, no number. The list is not random: actives were taken first. Their share in the collection is about 1.7%.

SMILES	PP1 counter	EBNA-1 inh	core dimer inh	ZTA DNA inh	PP5 inh
Clc1ccc(-c2cn3c(n2)-c2ccccc2C3)cc1Cl	-1	4	8	19	1
COc1ccc2c(c1)C(=NNc1ccc(C(=O)O)cc1)c1cc(OC)ccc1-2	16*	21	-13	12	3
COc1ccc(C2CC(O)(C(C)(C)O)NO2)cc1 (stereo not given)	-6	8	2	1	1
Cc1cnc(C(=O)Nc2ccc(S(=O)(=O)NCC(C)C)cc2)cn1	-1	4	-2	-8	0
COc1ccc(/C=C2\SC(=S)N(CC(=O)NC3C=CS(=O)(=O)C3)C2=O)cc1 (stereo not given)	16*	-7	26	-1	0
COc1ccc(-c2nsc(C(=O)N(c3ccc(F)cc3)C(C(=O)NC3CCCC3)c3ccc(OC)cc3)c2N)cc1 (stereo not given)	0	-5	53*	-10	4
Cc1cc(C)c(Nc2cc(S(=O)(=O)O)c(N)c3c2C(=O)c2ccccc2C3=O)c(C)c1	25*	51*	-13	52*	8
O=C1Nc2ccccc2SC(c2ccccc2)C1O (stereo not given)	4	-3	83*	-2	3
CC1CC(C)CN(C(=O)CCC(=O)Nc2nnc(C3CCCCC3)s2)C1 (stereo not given)	0	-9	1	-6	5
COc1ccccc1CN(C)C(=O)CN1CCN(C(=O)c2cccs2)CC1	0	nt	nt	-13	1
COc1ccccc1N1CCN(C(=O)c2ccc3c(c2)NC(=O)C(CSCc2ccccc2C)N3)CC1 (stereo not given)	23*	4	41	12	0
CC(=O)c1cc(C)ccc1OC(=O)c1ccncc1	-1	5	-2	3	2
CN(/N=C/c1ccc(-c2ccc([N+](=O)[O-])cc2)o1)c1ccccc1	2	-6	55*	-11	0
O=C(NC1CCN(Cc2ccccc2)CC1)c1ccc(Cn2c(=S)[nH]c3ccc(N4CCOCC4)cc3c2=O)cc1	1	-10	6	0	2
CC12CCC(C(=O)NCCCN3CCOCC3)(C(Br)C1=O)C2(C)C (stereo not given)	-4	-1	-2	-2	-1
Cc1ccc(C(=O)C2=C(O)C(=O)N(Cc3ccco3)C2c2cccc(Cl)c2)o1 (stereo not given)	25*	-2	30	-4	0
CSc1cccc(NC(=O)c2nnn(CC(=O)Nc3cc(C)cc(C)c3)c2N)c1	16*	10	23	15	-1
COC(=O)c1ccc(C)c(NC(=O)CCCN2C(=O)NC(C)(C)C2=O)c1	-1	nt	nt	7	-2
O=C(CCCN1C(=O)S/C(=C/C=C/c2ccccc2)C1=O)Nc1ccc(C(=O)O)cc1	3	9	14	0	3
O=C(CCc1ccncc1)N1CCCC(Nc2ccc(F)c(F)c2)C1 (stereo not given)	-1	-7	0	-23	4
COc1ccc(Cn2c(N)c(C#N)c3nc4ccccc4nc32)cc1	1	1	-4	1	2
Cc1ccc(-c2csc(N3N=C(c4ccccc4)/C(=C\c4ccc(N(C)C)cc4)C3=O)n2)cc1	4	15	46*	-2	1
CC(C)(C)c1ccc(OCCC(=O)Nc2cccc(S(=O)(=O)N3CCCCC3)c2)cc1	16*	-16	12	-4	0
C#CCOCCOCCOCCNc1nc(N2CCN(C(=O)[C@H](Cc3ccc(O)cc3)n3cc([C@@H](N)C(C)CC)nn3)CC2)nc(N2CCN(C(=O)[C@H](Cc3cc4ccccc4[nH]3)n3cc([C@@H](N)C(C)CC)nn3)CC2)n1 (stereo not given in full)	17*	2	-6	1	1
O=C(CSc1nnc(-c2ccncc2)n1Cc1ccco1)c1ccc(Cl)cc1	2	2	14	-1	3
SMILES	PP1 counter	EBNA-1 inh	core dimer inh	ZTA DNA inh	PP5 inh
Cc1nc(C)c(C(=O)NNS(=O)(=O)c2ccc3ccccc3c2)s1	-3	4	4	4	0
COc1ccc(Cl)cc1NC(=O)CN(C)CC(=O)Nc1ccc(C)cc1Br	3	-10	-1	-16	4
CC(C)N1CCN(Cc2cccn2-c2nccs2)CC1CCO (stereo not given)	-5	3	1	16	1
CC1SC2(NC1=O)C1CC3CC(C1)CC2C3 (stereo not given)	1	-2	7	10	2
Cc1ccc(/C=C2\SC(N3CCN(C(c4ccccc4)c4ccccc4)CC3)=NC2=O)o1	17*	3	60*	-1	2
CC(OC(=O)CCCN=C1NS(=O)(=O)c2ccccc21)C(=O)Nc1ccc(F)c(F)c1F (stereo not given)	-3	-5	-9	-9	-1
CC(=O)Nc1ccc(N=Cc2nc(-c3ccc(C)cc3)oc2O)cc1	4	2	65*	2	1
COc1ccccc1C(=O)Nc1ccc(Oc2nnc(-c3ccc(C)cc3)c3ccccc23)cc1	13	11	9	6	2
CCN(CC)C(=O)c1sc(NC(=O)C(Sc2ccccc2)c2ccccc2)c(C(=O)OC(C)C)c1C (stereo not given)	-2	5	16	1	1
CCOc1ccc(C2C(C(=O)c3ccc(C)o3)=C(O)C(=O)N2c2nc(C)c(C(=O)OC)s2)cc1 (stereo not given)	17*	-6	-1	1	3
O=C(C[n+]1cc(-c2ccc(Cl)cc2)n2c1CCC2)Nc1nc(-c2ccccc2)cs1	16*	-1	3	1	2
CCOc1ccc(C(=O)N[C@H](C(=O)Nc2cccc(S(=O)(=O)N3CCCCC3)c2)C(C)C)cc1	3	42*	10	-13	3
O=c1c2ccccc2c(C=Nc2ccc(S(=O)(=O)N3CCCCC3)cc2)c(O)n1-c1ccc(Cl)cn1	2	-4	60*	1	3
COc1cccc2c1NC(C(=O)O)C1CC=CC21 (stereo not given)	37*	20	45	38*	4
CC(NC(=O)CN1C(=O)c2ccccc2C1=O)c1ccccc1 (stereo not given)	0	1	-3	-13	3
O=c1cc(-c2ccccc2Cl)oc2c(NS(=O)(=O)c3cc(Cl)cc(Cl)c3O)ccc(O)c12	27*	24	22	16	1
CC1CCCC(NC(=O)c2cccc(S(=O)(=O)N3CCCCC3)c2)C1C (stereo not given)	4	2	7	-4	-1
Cc1cccc(Nc2nc(-c3ccccc3)c(C(=O)Nc3cccnc3)s2)c1	6	8	-53	11	6
O=C(CCl)Nc1c2c(nn1-c1ccccc1)CSC2	1	7	13	5	0
Cc1ccc(N2C(=O)C3CC(c4ccccc4)=C4C5C=CC(C6C(=O)N(c7ccc(C)cc7C)C(=O)C56)C4C3C2=O)c(C)c1 (stereo not given)	9	8	52*	-6	4
O=C(CNc1ccc2c(c1)OCO2)N/N=C\c1cn(Cc2ccccc2)c2ccccc12	17*	10	34	2	4
